Results from ChEMBL document CHEMBL4261484, “Design, synthesis and anticonvulsant-analgesic activity of new N-[(phenoxy)alkyl]- and N-[(phenoxy)ethoxyethyl]aminoalkanols” (Medchemcomm, 2017).
The source made the active and inactive calls.

Columns and labels:
[1] = tested on: Mus musculus; assay: Toxicity in mouse at 100 mg/kg, ip measured during maximal electroshock seizure test; assay type: organism-based; conditions: in vivo
[2] = tested on: Mus musculus; assay: Neurotoxicity in mouse assessed as motor impairment at 30 mg/kg, ip measured for one min by rotarod test; assay type: toxicity, organism-based; conditions: in vivo, 1 min
Summary of the method: (§1)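 Mice trained on an accelerating rotarod, then tested at least 24 h later after ip pretreatment, on a rod turning at 10 rpm. Neurotoxicity was scored as failure to stay on the rod for one minute. Read-out is mice impaired over mice tested.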

[3] = tested on: Mus musculus; assay: Neurotoxicity in mouse assessed as motor impairment at 100 mg/kg, ip measured for one min by rotarod test; assay type: toxicity, organism-based; conditions: in vivo, 1 min; summary of the method: as §1
[4] = tested on: Mus musculus; assay: Anticonvulsant activity in mouse assessed as protection against maximal electroshock-induced seizures at 30 mg/kg, ip; assay type: functional, organism-based
Summary of the method: (§2)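 Mice dosed ip; maximal seizures induced by auricular electroshock (25 mA, 500 V, 50 Hz, 0.2 s). Endpoint: hind-limb tonic extension; animals without it scored protected. Read-out is number protected over number tested.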

[5] = tested on: Mus musculus; assay: Anticonvulsant activity in mouse assessed as protection against maximal electroshock-induced seizures at 100 mg/kg, ip; assay type: functional, organism-based; summary of the method: as §2
[6] = tested on: Mus musculus; assay: Toxicity in mouse at 30 mg/kg, ip measured during maximal electroshock seizure test; assay type: organism-based; conditions: in vivo
[7] = tested on: Mus musculus; assay: Anticonvulsant activity in ip dosed mouse assessed as protection against maximal electroshock-induced seizures; assay type: functional
Summary of the method: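 Mice were dosed ip. Maximal seizures were induced by auricular electrodes (25 mA, 500 V, 50 Hz, 0.2 s). Absence of hind-limb tonic extension counted as protection. […] Motor impairment was scored on a 10 rpm rotarod, giving TD50 the same way.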

[8] = tested on: Mus musculus; assay: Toxicity in mouse at 20 mg/kg, ip measured during maximal electroshock seizure test; assay type: organism-based; conditions: in vivo
[9] = Protection index, ratio of TD50 for neurotoxicity in ip dosed mouse by rotarod test to ED50 for anticonvulsant activity in mouse by maximal electroshock seizure test; assay type: toxicity, organism-based; conditions: in vivo, read-out: Ratio TD50/ED50
[10] = tested on: Mus musculus; assay: Toxicity in mouse at 15 mg/kg, ip measured during maximal electroshock seizure test; assay type: organism-based; conditions: in vivo
[11] = Neurotoxicity in ip dosed mouse assessed as motor impairment measured for one min by rotarod test; assay type: toxicity, organism-based; conditions: in vivo; summary of the method: as §1
[12] = tested on: HepG2; assay: Cytotoxicity against human HepG2 cells assessed as effect on cell viability at 10 to 250 uM after 24 hrs by MTT assay; assay type: cell-based; conditions: hepg2, 24 h
Summary of the method: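 HepG2 cells grown in MEM with 10% FBS (37 °C, 5% CO2) and seeded at 1 × 10^4. After overnight culture, exposed to 10–250 μM for 24 h. MTT for 3 h, formazan dissolved, OD 570 nm. Viability is % of control ± SEM from three independent experiments.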

[13] = Cytotoxicity against mouse CRL-2541 cells assessed as effect on cell viability at 10 to 250 uM after 24 hrs by MTT assay; assay type: cell-based
[14] = tested on: Mus musculus; assay: Neurotoxicity in mouse assessed as motor impairment by measuring time of escaping from chimney at 32 mg/kg, ip measured for 60 secs (reference value: 8.87 +/- 1.79 secs); assay type: toxicity, organism-based; conditions: in vivo, 1 min
Summary of the method: (§3)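 Mice dosed ip; trained, selected animals placed in a horizontal tube 25 cm long and 2.5 cm in diameter, then tube reversed so mice must climb out backward. Read-outs: escape time (s) ± SEM and % animals losing coordination versus control. Unpaired t test.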

[15] = tested on: Mus musculus; assay: Neurotoxicity in mouse assessed as motor impairment by measuring loss of coordination at 32 mg/kg, ip measured for 60 secs by chimney test relative to control; assay type: toxicity, organism-based; conditions: in vivo, 1 min; summary of the method: as §3
[16] = tested on: Mus musculus; assay: Anticonvulsant activity in mouse assessed as current strength required to induce tonic hind-limb extension in 50% of the animals at 20 mg/kg, ip by maximal electroshock seizure threshold test (reference value: 6.05 to 8.13 mA); assay type: functional
[17] = tested on: Mus musculus; assay: Analgesic activity in mouse assessed as decrease in time of paw licking during phase 1 at 32 mg/kg, ip measured for 5 mins by formalin test relative to control; assay type: functional; set-up: scale not given: the % may be the effect or the level left
Summary of the method: (§4)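 Formalin test in mice: 20 μL of 5% formalin injected intraplantarly into the right hind paw. Each mouse was observed alone in a glass beaker for 30 min. Time (s) spent licking or biting the injected paw was recorded at 0–5 min (acute phase) and 15–30 min (inflammatory phase).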

[18] = tested on: Mus musculus; assay: Toxicity in mouse at 10 mg/kg, ip measured during maximal electroshock seizure test; assay type: organism-based; conditions: in vivo
[19] = tested on: Mus musculus; assay: Anticonvulsant activity in mouse assessed as increase in electroconvulsive threshold at 20 mg/kg, ip by maximal electroshock seizure threshold test relative to control; assay type: functional
[20] = tested on: Mus musculus; assay: Anticonvulsant activity in mouse assessed as protection against subcutaneous pentylenetetrazole-induced seizures by measuring latency time of tonic seizures at 30 mg/kg, ip measured for 30 mins post pentylenetetrazole challenge at 0.5 hrs after compound dosing (reference value: 562.8 to 614.9 secs); assay type: functional
[21] = tested on: Mus musculus; assay: Anticonvulsant activity in mouse assessed as protection against subcutaneous pentylenetetrazole-induced seizures by measuring latency time of tonic seizures at 100 mg/kg, ip measured for 30 mins post pentylenetetrazole challenge at 0.5 hrs after compound dosing (reference value: 562.8 to 614.9 secs); assay type: functional
[22] = tested on: Mus musculus; assay: Toxicity in mouse assessed as effect on spontaneous activity at 32 mg/kg, ip measured for 30 mins by photoresistor actometer relative to control; assay type: organism-based; conditions: in vivo, 0.5 h
Summary of the method: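 Mice dosed ip; locomotor activity by photoresistor actometers counting light-beam interruptions. Each mouse was habituated 30 min in a cage, then crossings were counted over a 30 min session. Data are mean ± SEM and % change vs control; unpaired t test.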

[23] = tested on: Mus musculus; assay: Anticonvulsant activity in mouse assessed as protection against subcutaneous pentylenetetrazole-induced seizures at 30 mg/kg, ip measured for 30 mins post pentylenetetrazole challenge at 0.5 hrs after compound dosing relative to control; assay type: functional
[24] = tested on: HepG2; assay: Cytotoxicity against human HepG2 cells assessed as effect on cell viability at 10 to 250 uM after 24 hrs by neutral red assay; assay type: cell-based; conditions: hepg2, 24 h
Summary of the method: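 HepG2 cells seeded at 5 × 10^4 per well, then after 24 h given medium with 10–250 μM for 24 h. Viability by neutral red staining, OD 570 nm. Results are % of control ± SEM, three independent experiments.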

[25] = tested on: Mus musculus; assay: Anticonvulsant activity in mouse assessed as protection against subcutaneous pentylenetetrazole-induced seizures at 100 mg/kg, ip measured for 30 mins post pentylenetetrazole challenge at 0.5 hrs after compound dosing relative to control; assay type: functional
[26] = tested on: Mus musculus; assay: Anticonvulsant activity in mouse assessed as protection against maximal electroshock-induced seizures at 10 mg/kg, ip; assay type: functional, organism-based; summary of the method: as §2
[27] = tested on: Mus musculus; assay: Analgesic activity in mouse assessed as decrease in time of paw licking during phase 2 at 32 mg/kg, ip measured for 15 to 30 mins by formalin test relative to control; assay type: functional; set-up: scale not given: the % may be the effect or the level left; summary of the method: as §4
[28] = tested on: Mus musculus; assay: Toxicity in mouse at 25 mg/kg, ip measured during maximal electroshock seizure test; assay type: organism-based; conditions: in vivo
[29] = tested on: Mus musculus; assay: Anticonvulsant activity in mouse assessed as protection against maximal electroshock-induced seizures at 60 mg/kg, ip; assay type: functional, organism-based; summary of the method: as §2

Cc1ccc(Cl)c(OCCCCNC(C)CO)c1 (racemic)
Activity [1]: Non-Toxic | Activity [2]: Non-Toxic | Activity [3]: Toxic | Activity [4]: inactive | Activity [5]: Active | Activity [6]: Non-Toxic

Cc1cccc(Cl)c1OCCOCCNC[C@H](O)c1ccccc1
Activity [3]: Toxic

Cc1cccc(Cl)c1OCCCCNC(C)CO (racemic)
Activity [1]: Non-Toxic | ED50 [7]: 19.1 mg/kg | Activity [8]: Non-Toxic | selectivity ratio [9]: 2.4 | Activity [10]: Non-Toxic | TD50 at 1 min [11]: 45.7 mg/kg | Activity [5]: Active

Cc1cccc(Cl)c1OCCCCN[C@@H](C)CO
Activity [3]: Toxic

Cc1ccc(Cl)c(OCCCCN[C@H](C)CO)c1
Activity [1]: Non-Toxic | Activity [2]: Non-Toxic | Activity [3]: Toxic | Activity [4]: inactive | Activity [5]: Active | Activity [6]: Non-Toxic

Cc1ccc(OCCN[C@H]2CCCC[C@@H]2O)c(C)c1 (racemic)
Activity [1]: Non-Toxic | Activity [12]: Non-Toxic | Activity [13]: Non-Toxic | Time [14]: 4.75 s | ED50 [7]: 31.8 mg/kg | Activity [15]: 0% | Activity [16]: 9.33 mA | Activity [17]: 18.55% | Activity [18]: Toxic | Activity [19]: 23.9% | Time [20]: 576.4 s | selectivity ratio [9]: 2.41 | Time [21]: 921 s | Activity [22]: 8.2% | Activity [23]: 2.42% | Activity [24]: Non-Toxic | TD50 at 1 min [11]: 76.8 mg/kg | Activity [5]: Active | Activity [25]: 57.71% | Activity [26]: inactive | Activity [27]: 46.16%

CCC(O)CNCCOCCOc1cc(Cl)ccc1C (racemic)
Activity [1]: Non-Toxic | Activity [3]: Toxic | Activity [4]: inactive | Activity [5]: Active | Activity [6]: Non-Toxic

Cc1ccc(Cl)c(OCCN2CCC(O)CC2)c1
Activity [1]: Non-Toxic | Activity [3]: Toxic | Activity [5]: Active

Cc1cccc(C)c1OCCCCNCC(C)O (racemic)
Activity [1]: Non-Toxic | ED50 [7]: 27.1 mg/kg | selectivity ratio [9]: 1.6 | TD50 at 1 min [11]: 43.3 mg/kg | Activity [5]: Active | Activity [28]: Non-Toxic | Activity [6]: Non-Toxic

Cc1ccc(Cl)c(OCCOCCN2CCC(O)CC2)c1
Activity [1]: Non-Toxic | Activity [2]: Non-Toxic | Activity [4]: inactive | Activity [5]: Active

Cc1cccc(C)c1OCCCCN[C@H]1CC[C@H](O)CC1
Activity [1]: Toxic | Activity [29]: inactive
